This is an account of results in ChEMBL document CHEMBL4513216, “Probing the Open Global Health Chemical Diversity Library for Multistage-Active Starting Points for Next-Generation Antimalarials” (ACS Infect Dis, 2020).

This data set in a line: Toxicity liver stage against HepG2, at 10uM. The class given is cell-based. Set-up: test concentration 10 uM, cell line HepG2-A16-CD81EGFP. Conditions: human, HepG2-A16-CD81EGFP cells; read-out: INHIBITION
Summed up: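 Uninfected HepG2-A16-CD81EGFP cells, 3 × 10^3 per well, 1536-well, plated on prespotted compound at 10 μM final, parasite-free screening media added to match infected plates; puromycin 10 μM positive, DMSO 0.5% negative; run in parallel with 48 h PbLuc assay at 37 °C, 5% CO2; viability by CellTiter-Glo luminescence, normalized to controls.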
On to `CC1=C[C@@H](CN2CCC(O)CC2)[C@H](C(C)C)C[C@H]1Cc1nnc(C)o1`, for which the cytotoxicity at 10 µM worked out at 0.788%.
The figure for `CC(=O)N1CC[C@H](c2nc3cc(C)ccc3o2)C1` is -4.13%; for `COCCNc1c(-c2ccc(Cl)cc2)c(=O)c1=O` it is -1.99%; for `O=S1(=O)c2cccnc2OC(Cc2ccccc2)CN1CC1CC1` (configuration not stated) it is -2.46%.
Regarding `CN1C(=O)C2(CC(=O)Nc3c2cnn3C(C)(C)C)c2ccccc21` (configuration not stated), the cytotoxicity at 10 µM was -4.5%.
The figure for `Cn1ncc2c1NC(=O)CSC2c1ccc2c(c1)OCO2` (configuration not stated) is 0.435%; for `Cc1c(C2CC(=O)Nc3c2cnn3C(C)C)cnn1C` (configuration not stated) it is -6.72%.
Turning to `CCSc1nc(N)c(NC(=O)c2ccc(C)cc2)c(=O)[nH]1`, the cytotoxicity at 10 µM was -57.3%.
As to `Cc1cc(C(=O)N2CCN(c3nc4c(C)cccc4s3)CC2)no1`, the cytotoxicity at 10 µM worked out at 12.1%.
With `COc1ccc(C(=O)NCC(C)(O)CCc2ccccc2)cc1` (configuration not stated), the cytotoxicity at 10 µM was -7.39%.
For `CCCC(=O)N1CCC2(CC1)COC2`, the cytotoxicity at 10 µM stood at 1.58%.
Then `CN1CC(c2ccccc2)C2(CCN(C(=O)c3cccn3C)CC2)C1=O` (configuration not stated), with 3.83%; and `COCCN1CCC2(CCCN(c3ncc(F)cn3)C2)C1` (configuration not stated), with 4.71%.
As for `Cc1noc([C@@]23CCO[C@@H]2CCN(C(=O)c2cc(C)[nH]c2C)C3)n1`, the cytotoxicity at 10 µM worked out at 10.4%.
On to `CCS(=O)(=O)N1CCOC2(CCCN(c3cccc(C#N)c3)C2)C1` (configuration not stated), for which the cytotoxicity at 10 µM came to 0.341%.
As to `CN(C)c1ncc2c(n1)C1(CCN(Cc3cccnc3)C1)COC2` (configuration not stated), the cytotoxicity at 10 µM was 9.05%.
With `CCOC1COC2(CCN(Cc3ccc4c(c3)OCO4)CC2)C1` (configuration not stated), the cytotoxicity at 10 µM is 6.94%.
Turning to `CN(C)CCN1CCCC12CCN(C(=O)c1cnccn1)CC2`, the cytotoxicity at 10 µM came to 4.99%.
The figure for `CCC(CC)CN1CCN(CC(=O)Nc2cccc3nsnc23)CC1` is 6.16%.
For the compound `CCC(=O)Nc1nnc(CCCOc2ccccc2)s1`, the cytotoxicity at 10 µM is -0.834%.
The figure for `CCc1cccc2cc(CNCCOC)c(=O)[nH]c12` is 1.47%; for `O=C(c1cccnc1)N1Cc2ccccc2OCC1Cn1ccnc1` (configuration not stated) it is 1.68%; for `CNC(=O)c1sc2ccccc2c1CC1CCCN1Cc1cnc(C)s1` (configuration not stated) it is 2.59%.
Then `CC(=O)N1CCN([C@@H]2CC[C@@H](NC(=O)c3ccc(C)nc3)[C@H]2O)CC1`, with -3.08%; and `CCc1nnc(S(=O)(=O)Cc2cc(Cl)c3c(c2)OCO3)n1C`, with -46.3%.
As to `Cc1cccc(NCc2nc(C)ccc2O)c1`, the cytotoxicity at 10 µM was -3.59%.
For `Cc1ccn(Cc2nc(CC(C)C)no2)c(=O)c1`, the cytotoxicity at 10 µM was 6.21%.
On to `CCC(C)(C)NC(=O)c1scnc1Cl`, for which the cytotoxicity at 10 µM was -0.47%.
For the compound `CCc1ccc(C(NC(=O)CN(C)S(C)(=O)=O)C(C)(C)C)o1` (configuration not stated), the cytotoxicity at 10 µM is -1.76%.
Turning to `CCNC(=O)c1ccc(NC2CCOC3(CCCC3)C2)nn1` (configuration not stated), the cytotoxicity at 10 µM was -5%.
For `Cc1cnc(C(NC(=O)NCc2nc(C3CC3)no2)C2CC2)s1` (configuration not stated), the cytotoxicity at 10 µM is 4.34%.
For the compound `CN(CCC#N)C(=O)CN1CCCN(Cc2noc(C3CC3)n2)CC1`, the cytotoxicity at 10 µM is 6.39%.
With `CNC(=O)NC(=O)C(NCc1ccccc1)c1ccccc1` (configuration not stated), the cytotoxicity at 10 µM was -52.9%.
Then `CCNC(=O)NCc1ccc(CN2CCCC(C)C2)cc1` (configuration not stated), with -5.03%.
Then `CC(SCC(=O)NC(N)=O)c1ccccc1F` (configuration not stated), with 2.96%.
Turning to `COCCn1cc(C(=O)N2CCCC2c2ccccc2C)ccc1=O` (configuration not stated), the cytotoxicity at 10 µM was 7.69%.
Then `Cc1[nH]ncc1CCCNC(=O)Nc1ccccc1`, with -2.2%; and `Cc1cc(N2CCN(C(=O)c3cc(Cl)c[nH]3)CC2)nc(C(C)C)n1`, with 3.49%.
As to `CC(C)C(=O)Nc1ccc(Sc2nncn2C)c(Cl)c1`, the cytotoxicity at 10 µM was -1.18%.
`NC(=O)CN1CCC(NC(=O)N2CCCC2c2ccncc2)CC1` (configuration not stated): the cytotoxicity at 10 µM is 10.5%.
Turning to `CN(Cc1nnc(-c2ccco2)o1)Cc1nc2c(s1)CCCC2`, the cytotoxicity at 10 µM worked out at 1.13%.
For the compound `CSCC(C)(O)CNc1ncccc1I` (configuration not stated), the cytotoxicity at 10 µM was -2.36%.
As to `CN(C)C(CNCc1nc(-c2ccsc2)no1)c1ccco1` (configuration not stated), the cytotoxicity at 10 µM is 10.2%.
Then `COc1ccc(C(C)N2CCC(C(=O)N(C)C)CC2)cc1Cl` (configuration not stated), with -52.5%; and `N#Cc1cccc(CS(=O)(=O)NCCC(O)c2ccccc2)c1` (configuration not stated), with 0.692%; and `COc1ncccc1CN1Cc2nccn2CC(Cn2cccn2)C1` (configuration not stated), with -106%.
For the compound `CCS(=O)(=O)N1CC[C@@H]2[C@H]1CCC(=O)N2CCOC`, the cytotoxicity at 10 µM is -104%.
Then `COCCC(=O)N1C[C@H]2CCC[C@@]2(COC)C1`, with 6.75%; and `CC(C)N(C)Cc1nnc2n1CCCN(c1cnccn1)C2`, with 0.0861%; and `O=C(CC1CC1)N1C[C@H]2CCN[C@H]2C1`, with 5.75%.
Then `CN(C)Cc1nc2c(o1)CN(C(=O)c1ccncc1F)C2`, with -114%.
Turning to `CS(=O)(=O)NCc1cc(-c2cc(F)cc(F)c2)nc(N2CC[C@H](O)C2)n1`, the cytotoxicity at 10 µM is -9.58%.
The figure for `Cc1nc(CN2CCCCC2CCc2cccs2)co1` (configuration not stated) is -2.36%; for `Cc1ncoc1C(=O)N1CCOC(CC2CCCCC2)C1` (configuration not stated) it is -1.33%.
The figure for `CCOc1c(CNC2CSCCSC2)cccc1OC` is 10.8%; for `COCCCN1C(=O)CC[C@H]2CN(c3cc(C(N)=O)ccn3)CC[C@H]21` it is 4.12%.
On to `CCC(CC)CN(C)Cc1nc(-c2ccccc2NS(C)(=O)=O)oc1C`, for which the cytotoxicity at 10 µM was -7.69%.
Take `CCOc1ccc(-c2c(-c3ccccc3)ncn2C2CCNC2)cn1` (configuration not stated): the cytotoxicity at 10 µM is -51.9%.
Turning to `CN1CC2(CCN(c3nc(N)nc4c3CCNC4)CC2)OC1=O`, the cytotoxicity at 10 µM was -5.66%.
For `CCc1nc(C)c(C2CC(=O)Nc3c2c(-c2ccccn2)nn3C)[nH]1` (configuration not stated), the cytotoxicity at 10 µM is -6.37%.
Consider `C[C@@H]1CN(c2ccc(C#N)cn2)CC[C@@]1(O)C1CCOCC1`, for which the cytotoxicity at 10 µM is -1.5%.
Take `CC(=O)c1ccccc1-c1nc(CC2CCN(C)CC2)no1`: the cytotoxicity at 10 µM was -17.5%.
Take `CS(=O)(=O)NCCNc1ncnc2cccc(F)c12`: the cytotoxicity at 10 µM is 3.17%.
Take `CNc1ncc(CN(C)c2nc(C3CCCC3)nc3c2cnn3C)cn1`: the cytotoxicity at 10 µM was determined as 24.1%.
As for `CN(C)CCNC(=O)c1cc2n(n1)CCN(C(=O)c1ccc[nH]1)C2`, the cytotoxicity at 10 µM turned out to be 2.58%.
Then `COCCCC1(CO)CCCN(C(=O)c2cnc(C3CC3)nc2)C1` (configuration not stated), with -39.7%.
With `O=C1CCC(=O)N1c1nn(Cc2c(F)cccc2Cl)cc1Cl`, the cytotoxicity at 10 µM is -11.3%.
On to `CC(=O)N(C)CCCc1cc(-c2ccccc2)no1`, for which the cytotoxicity at 10 µM was -7.16%.
`CC(NC(=O)NCCCn1cncn1)c1ccc(C#N)cc1` (configuration not stated): the cytotoxicity at 10 µM was -2.6%.
Then `CC(C)c1ncc2c(n1)CN(Cc1nnc(Cc3ccccc3)o1)CC2`, with -12.6%; and `COC(=O)NCC(=O)NCc1nn(-c2ccccc2)c2c1CCC2`, with -7.72%.
For the compound `Cc1csc(N2CCN(C(=O)C3(C#N)CCCCC3)CC2)n1`, the cytotoxicity at 10 µM is -8.45%.
As to `CCC(C)(C)NC(=O)Cn1nc(C)nc1-c1cccc(C)c1`, the cytotoxicity at 10 µM was -8.44%.
As to `CC(C)Cc1cc(NC(=O)c2ccc[nH]2)n(C)n1`, the cytotoxicity at 10 µM was -6.56%.
As to `Cc1cc(C)n(CC2CCCN2CCCS(N)(=O)=O)n1` (configuration not stated), the cytotoxicity at 10 µM was -4.1%.
With `CN1CCN(c2cc(CNC(=O)c3ccc(=O)[nH]n3)ccn2)CC1`, the cytotoxicity at 10 µM was -15%.
Take `Cc1ccccc1-c1cc(C(=O)N2CCn3c(C)nnc3C2)[nH]n1`: the cytotoxicity at 10 µM was -5.82%.
Turning to `CCOc1ccccc1C(CC(=O)Nc1ccc(C)cn1)NC(C)=O` (configuration not stated), the cytotoxicity at 10 µM is -10.7%.
For the compound `Cn1cc(C2CCCN2C(=O)CCCOCc2ccccc2)cn1` (configuration not stated), the cytotoxicity at 10 µM was -10.2%.
For the compound `CC(C)N(CC(N)=O)Cc1csc(Cc2ccccc2)n1`, the cytotoxicity at 10 µM is -2.32%.
Regarding `Cn1cnc2c1CCN(CCCOc1ccc(C#N)cc1)C2`, the cytotoxicity at 10 µM was -12.4%.
The figure for `CCN1CCC(NC(=O)CN2CCc3c(nc(C4CC4)n3C)C2)CC1` is -10.2%; for `COc1ccccc1CN1CCCCC1c1n[nH]cc1-c1cc(C)no1` (configuration not stated) it is 13.6%; for `c1coc(CN2C[C@@H]3CN(Cc4ccoc4)CCO[C@@H]3C2)c1` it is -3.87%.
As to `O=C(c1cscn1)N1CCC2(CN(Cc3ccncc3)C2)C1`, the cytotoxicity at 10 µM was 6.82%.
The figure for `COCCNC(=O)[C@H]1CN(Cc2csc(C)n2)C[C@H]2OCC[C@@H]12` is 9.9%; for `c1cnc(NCc2nnn3c2CN(Cc2cccs2)CCC3)nc1` it is 10.1%.
Regarding `Cn1cccc1CN1CCC2(CC1)CC(Oc1cccnc1)C2`, the cytotoxicity at 10 µM stood at 13.4%.
Take `COCCN1C[C@@H]2CN(Cc3ccc(C)s3)CCC[C@]2(C(=O)O)C1`: the cytotoxicity at 10 µM is -96.8%.
Regarding `Cc1cc2c(=O)n3c(nc2s1)CCN(Cc1cnn(C)c1C)CC3`, the cytotoxicity at 10 µM is 3.06%.
Then `O=C([C@H]1CN(Cc2ccc(F)cc2)C[C@H]2OCC[C@@H]12)N1CCCO1`, with 7.77%; and `c1ccc(OCc2nnc3n2CCN(Cc2ccco2)C3)nc1`, with 5.5%; and `Cc1cccc(C(=O)N2CCC3(CCN(c4cnn(C)c4)C3=O)C2)n1` (configuration not stated), with 5.05%.
With `Cc1nc(CO[C@H]2CN(C(=O)c3cnoc3C)[C@@H]3COC[C@H]23)cs1`, the cytotoxicity at 10 µM was -107%.
In the case of `CCS(=O)(=O)NC[C@]12COC[C@H]1CN(Cc1cccnc1)C2`, the cytotoxicity at 10 µM came out at 5.22%.
Consider `COc1cccc(CCN2C[C@H]3CCNCC[C@H]3S2(=O)=O)c1`, for which the cytotoxicity at 10 µM is -8.35%.
On to `Cc1ccc(CN2C[C@@H]3CC[C@H]2CN(Cc2[nH]cnc2C)C3)o1`, for which the cytotoxicity at 10 µM was -6.81%.
